Like-named read-outs stand apart in the source and are kept apart here.
Experiments:
[1] = male rats, ref Waidyanatha et al., cited from earlier work
in vivo [2] = conditions: male, B6C3F1/N, mouse; for half-life: Free Elimination half-life
[3] = assay type: in vivo, rat; conditions: male rats; for group mean daily body weight gain: 7 d; for average daily feed consumption: 7 d exposure; for survival: all exposure groups, 7 d via feed
[4] = Stability in dosed-feed formulations; assay type: physicochemical; conditions: up to 42 d, RE ≤ ± 10% of day 0 value
[5] = assay type: in vivo, mouse; conditions: male mice; for group mean daily body weight gain: 7 d; for average daily feed consumption: 7 d exposure; for survival: all exposure groups, 7 d via feed
[6] = assay type: in vivo, rat; conditions: male rats, dose-normalized
Outline: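 Male rats (272–308 g, 8–9 weeks), singly caged, received dosed feed ad libitum at 338, 1125 or 3750 ppm for 7 days. Control feed followed, with plasma sampled up to 24 h. Free and deconjugated total test compound were measured by LC-MS/MS. Cmax and AUC came from an extravascular model and were normalized to the daily dose (food consumption, concentration, body weight). Gavage values were taken from earlier single-dose work.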

in vivo [7] = conditions: male; for half-life: po, Free Elimination half-life
[8] = gavage 34 mg/kg vs feed 23.4 mg/kg
[9] = gavage 110 mg/kg vs feed 70.5 mg/kg
[10] = gavage 340 mg/kg vs feed 193 mg/kg
[11] = Hsd:Sprague Dawley SD (rat), B6C3F1/N (mouse)

Oc1ccc(C(c2ccc(O)cc2)(C(F)(F)F)C(F)(F)F)cc1 [BPAF, 2,2-bis(4-hydroxyphenyl)perfluoropropane]
Gavage AUC/D ([1]; single gavage 34 mg/kg, 2019): 11.7 (h*ng/mL)/(mg/kg) | Gavage Cmax/D ([1]; single gavage 34 mg/kg, 2019): 1.79 (ng/mL)/(mg/kg) | Gavage AUC/D ([1]; single gavage 110 mg/kg, 2019): 11.2 (h*ng/mL)/(mg/kg) | Gavage Cmax/D ([1]; single gavage 110 mg/kg, 2019): 1.29 (ng/mL)/(mg/kg) | Gavage AUC/D ([1]; single gavage 340 mg/kg, 2019): 14.2 (h*ng/mL)/(mg/kg) | Gavage Cmax/D ([1]; single gavage 340 mg/kg, 2019): 1.62 (ng/mL)/(mg/kg) | Total plasma elimination half-lives, range over exposure concentrations (in vivo [2]): 3.49 to 4.18 h | half-life (in vivo [2]; po): 6.66 h | group mean daily body weight gain ([3]; 338 ppm via feed): 3.38 ± 3.37 g | average daily feed consumption ([3]; 338 ppm): 69.2 ± 5.8 g/kg bw/d | group mean daily body weight gain ([3]; 1125 ppm via feed): 2.12 ± 3.68 g | average daily feed consumption ([3]; 1125 ppm): 61.0 ± 11.7 g/kg bw/d | group mean daily body weight gain ([3]; 3750 ppm via feed): −0.4 ± 2.3 | average daily feed consumption ([3]; 3750 ppm): 51.5 ± 20.5 g/kg bw/d | survival [3]: All animals survived until the end of the study | stability in feed formulations stored at refrigerated temperature [4]: confirmed | group mean daily body weight gain ([5]; 338 ppm via feed): 0.3 ± 0.5 g | average daily feed consumption ([5]; 338 ppm): 207 ± 68 g/kg bw/d | group mean daily body weight gain ([5]; 1125 ppm via feed): 0.1 ± 0.6 g | average daily feed consumption ([5]; 1125 ppm): 211 ± 68 g/kg bw/d | group mean daily body weight gain ([5]; 3750 ppm via feed): 0.1 ± 0.7 g | feed consumption, fold higher than pre-study control food consumption ([5]; 3750 ppm, probably due to high spillage rate): 1.7 fold | survival [5]: All animals survived until the end of the study | Ratio (Gavage/Feed) AUC [6, 8]: 2.3 | Ratio (Gavage/Feed) Cmax [6, 8]: 3.9 | Ratio (Gavage/Feed) AUC [6, 9]: 1.6 | Ratio (Gavage/Feed) Cmax [6, 9]: 2.2 | Ratio (Gavage/Feed) AUC [6, 10]: 3.7 | Ratio (Gavage/Feed) Cmax [6, 10]: 4.9 | Total plasma elimination half-lives, fold longer in rats compared to mice (in vivo [7]; [11]): 2-3 fold | Total Elimination half-life (in vivo [7]; Hsd:Sprague Dawley SD, rat): 13.3 h | half-life (in vivo [7]; Hsd:Sprague Dawley SD, rat): 7.1 h

O=S(=O)(c1ccc(O)cc1)c1ccc(O)cc1 [BPS, 4,4’-sulfonyldiphenol]
Gavage Cmax/D ([1]; single gavage 34 mg/kg, 2020): 9.2 (ng/mL)/(mg/kg) | Gavage Cmax/D ([1]; single gavage 340 mg/kg, 2020): 9.5 (ng/mL)/(mg/kg) | Total plasma elimination half-lives, range over exposure concentrations (in vivo [2]): 6.11 to 7.89 h | Free Elimination half-life (in vivo [2]; po): 6.82 h | half-life (in vivo [2]; po): 6.11 h | group mean daily body weight gain ([3]; 338 ppm via feed): 3.7 ± 4.4 g | average daily feed consumption ([3]; 338 ppm): 68 ± 2.5 g/kg bw/d | group mean daily body weight gain ([3]; 1125 ppm via feed): 3.7 ± 2.7 g | average daily feed consumption ([3]; 1125 ppm): 68 ± 3.5 g/kg bw/d | group mean daily body weight gain ([3]; 3375 ppm via feed): 2.6 ± 5.9 g | average daily feed consumption ([3]; 3375 ppm): 62 ± 5.1 g/kg bw/d | survival [3]: All animals survived until the end of the study | stability in feed formulations stored at refrigerated temperature [4]: confirmed | group mean daily body weight gain ([5]; 338 ppm via feed): 0.1 ± 0.4 g | average daily feed consumption ([5]; 338 ppm): 389 ± 85 g/kg bw/d | group mean daily body weight gain ([5]; 1125 ppm via feed): 0.1 ± 0.3 g | average daily feed consumption ([5]; 1125 ppm): 381 ± 61 g/kg bw/d | group mean daily body weight gain ([5]; 3375 ppm via feed): 0.1 ± 0.3 g | average daily feed consumption ([5]; 3375 ppm): 348 ± 131 g/kg bw/d | survival [5]: All animals survived until the end of the study | Free and total Cmax, difference between rats and mice (in vivo [7]; [11]): ≤ 2 fold | Free and total plasma elimination half-lives, difference between rats and mice (in vivo [7]; [11]): ≤ 2 fold | half-life (in vivo [7]; Hsd:Sprague Dawley SD, rat): 4.82 h

From article PMC7931638 (Xenobiotica; the fate of foreign compounds in biological …, 2020)
